Source: PubChem BioAssay
Only some compounds are listed: those with a hit (about 1.9% of all), similar ones and a draw of the others.
LEDGF integ inh = blocks HIV-1 LEDGF/p75-dependent DNA integration. TR-FRET IN-LEDGF/p75 DNA integration, Eu/Cy5. 0.64% of 370,000 active. inhibition, % at 3.7 µM;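 active means inhibition above the screen-wide mean plus 3 SD, cut at about 13% in these data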;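 further: signal is the Cy5 over europium emission ratio at 671 and 618 nm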
DDE Tn7 FP inh = inhibitors of Tn7 peptide binding to human fibrin DD(E); FP displacement of FITC-Tn7 peptide from fibrin DD(E); 0% = median of compound wells per plate; 0.13% of 370,000 active; inhibition, % at 8.3 µM;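 active means inhibition above the mean of compounds falling within the control limits plus 3 SD of them, cut at about 14% in these data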
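Assay system: Human clot-derived fibrin DD(E) complex | Buffer or medium: Tris/NaCl/CaCl2 buffer, pH 7.8 | Repeats: One replicate per compound | Benchmarks: Aha-Tn7 high control | Measure: % inhibition scaled between sample-field median and high-control FP | Schedule: 10 min plus 3 h, room temperature | Signal: Fluorescence polarization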
TDP2 inh = TDP2 (human) inhibition, absorbance primary screen; O95551; inhibition, % at 12.8 µM; 0.34% of 370,000 active; recombinant TDP2, T5PNP hydrolysis, p-nitrophenol absorbance 415 nm;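 active means inhibition above the mean of all tested compounds plus 3 SD, set per campaign, cut at about 25% in these data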
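Assay system: recombinant human TDP2 / Reagent: T5PNP substrate at 5 mM, a TopII-DNA adduct mimic / Measured by: epi absorbance from released p-nitrophenol / Evaluation: % inhibition relative to enzyme-containing and enzyme-free wells / Control set: enzyme-free and DMSO wells / Replicates: each compound tested once, singlicate / Schedule: enzyme reaction with compound for 2 h at 37 °C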
MBD2 DNA inh = inhibitors of human MBD2 binding to methylated oligonucleotide. inhibition, % at 4.4 µM. 0.31% of 370,000 active. TR-FRET. AID 686964; in the data active means inhibition above about 13%
Target sequence (Q9UBB5 whole entry, looked up): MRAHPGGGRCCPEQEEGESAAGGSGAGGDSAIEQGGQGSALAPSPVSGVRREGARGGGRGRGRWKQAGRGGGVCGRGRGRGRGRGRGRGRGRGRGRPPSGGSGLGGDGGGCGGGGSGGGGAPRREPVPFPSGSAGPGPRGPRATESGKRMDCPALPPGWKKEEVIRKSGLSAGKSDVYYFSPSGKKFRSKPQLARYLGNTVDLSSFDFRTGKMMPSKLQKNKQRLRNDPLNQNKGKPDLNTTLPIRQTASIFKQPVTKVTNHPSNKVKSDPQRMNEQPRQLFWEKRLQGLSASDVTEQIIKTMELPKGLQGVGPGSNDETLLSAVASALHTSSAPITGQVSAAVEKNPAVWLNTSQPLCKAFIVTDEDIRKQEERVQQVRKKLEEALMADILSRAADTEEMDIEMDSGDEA
Tn6 DDE FP = disrupts Tn6 cyclic peptide binding to fibrin D-Dimer-E complex | P02675 | Fibrin DD(E) TRITC-Tn6 fluorescence polarization displacement | inhibition, % at 8.3 µM | 0.21% of 370,000 active | AID 720509;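 active means inhibition above a per-campaign cutoff: mean of compounds within control limits plus 3 SD, cut at about 15% in these data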
UHRF1 binding = blocks human UHRF1 binding to methylated DNA | Q96T88 | UHRF1 binding to methylated oligo, TR-FRET | inhibition, % at 4.4 µM | 0.75% of 370,000 active; in the data active means inhibition above about 21%;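 further: UHRF1 SRA domain binding a hemimethylated CpG hairpin DNA probe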
DDE Tn7 confirm = confirmation of inhibitors of Tn7 binding to human fibrin DD(E) | FP displacement of TRITC-Tn7 peptide from DD(E); 0% set at plate's compound-well median | shares compounds with DDE Tn7 FP inh | 5% of 460 active | inhibition, % at 8.3 µM;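 active means inhibition above the campaign cutoff, the mean of compounds within control limits plus 3 SD, cut at about 14% in these data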;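 further: displacers lower polarization since freed probe rises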
Tn7 DDE ctr = counter-screen hit for Tn7 peptide-fibrin DD(E) binding disruption. inhibition, % at 8.3 µM. shares compounds with DDE Tn7 FP inh. TRITC-Tn7 probe displacement, fluorescence polarization. 3% of 460 active;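 active means inhibition above the cutoff, the mean of compounds lying between the control bounds plus 3 SD of those compounds, cut at about 17% in these data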
Hits are given with their value; 0 = inactive; - = no result shown.

SMILES	LEDGF integ inh	DDE Tn7 FP inh	TDP2 inh	MBD2 DNA inh	Tn6 DDE FP	UHRF1 binding	DDE Tn7 confirm	Tn7 DDE ctr
O=C(NC(=S)NC1CCSC1=O)c1ccccc1Cl (centres undefined)	0	15	0	0	0	0	0	0
Cc1n[nH]c(C)c1S(=O)(=O)N1CCCC(C(=O)O)C1 (centres undefined)	0	0	0	0	0	0	-	-
COc1cccc(NC(=S)NC(=O)/C=C/c2ccco2)c1	0	0	0	0	0	0	-	-
COc1ccccc1CN1C[C@@H]2C[C@@H](c3ccccc3C)N3CCC[C@@]23C1=O	0	16	0	0	0	0	0	0
COc1c(Cl)cc(C(=O)NCc2ccco2)cc1Cl	0	14	0	0	0	0	0	0
COc1ccc(/C=N/N2CCN(c3ccc(Cl)cc3)CC2)cc1O	0	15	0	0	0	0	0	0
CCOC(=O)Cn1c(-c2ccccc2)cc(SC)c(C#N)c1=O	0	14	0	0	0	0	0	0
C=CCN(CC=C)C(=S)NC(=O)c1ccc(OC)cc1	0	0	0	0	0	0	-	-
Cc1[nH]c2c(C)cccc2c(=O)c1CN1CCCCCC1	0	16	0	0	0	0	0	0
Cc1cc(N2CCN(C(=O)OC(C)(C)C)C[C@@H]2C)ccc1Br	0	0	0	0	0	0	-	-
O=C(Nc1ccc(Cl)cc1)c1csc(-c2ccncc2)n1	0	0	0	0	0	0	-	-
C#CCN(Cc1cccc(F)c1)C(=O)c1nnc2c3ccccc3n(S(=O)(=O)c3ccc(C)cc3)c2n1	0	0	0	0	0	0	-	-
O=C(NCC(=O)N1CCCC1)c1ccc(Br)cc1	0	0	0	0	0	0	-	-
COCCCNc1nc2c(c(=O)[nH]c(=O)n2C)n1CC(O)COc1ccccc1 (centres undefined)	0	0	0	0	0	0	-	-
COC(=O)C1CN(Cc2cn(Cc3ccc(C)cc3)nn2)CCS(=O)(=O)N1Cc1ccc(OC)cc1 (centres undefined)	0	0	0	0	0	0	-	-
COC(=O)c1ccc(OC(=O)/C=C/c2ccco2)cc1	0	0	0	0	0	0	-	-
Cc1ccc[n+](-c2nc([O-])sc2C=O)c1	0	25	0	0	0	0	0	0
CC1CCN(CC(O)COCCC23CC4CC(CC(C4)C2)C3)CC1 (centres undefined)	0	15	0	0	0	0	0	0
COc1ccc(NS(=O)(=O)c2ccc3c(c2)NC(=O)C(C)S3)cc1 (centres undefined)	0	14	0	0	0	0	0	0
O=C(O)c1ccccc1C1=Nc2ccc(O)cc2Oc2cc(O)ccc21	0	35	0	0	0	0	0	0
Cc1[nH]c2ccccc2c1CC(=O)Nc1ccc(Nc2cccnc2)c(-c2cc(C(F)(F)F)cc(C(F)(F)F)c2)c1	0	0	0	0	0	0	-	-
Cc1cccc(NC(=O)CSc2nnnn2-c2ccc3c(c2)OCCO3)n1	0	15	0	0	0	0	0	0
COc1ccc2c(Cl)c(C(=O)N/N=C3\CCCC(=O)C3)sc2c1	0	32	0	0	0	0	0	0
NC(=O)CC(NC(=O)Cc1ccc(Cl)cc1)c1ccc(NC2CCCC2)c([N+](=O)[O-])c1 (centres undefined)	0	14	0	0	0	0	0	0
O=C(CNc1n[nH]c(=O)[nH]c1=O)N/N=C/c1ccccc1	0	15	0	0	0	0	0	0
SMILES	LEDGF integ inh	DDE Tn7 FP inh	TDP2 inh	MBD2 DNA inh	Tn6 DDE FP	UHRF1 binding	DDE Tn7 confirm	Tn7 DDE ctr
Clc1cccc(-c2nc3ccc(Cl)cn3c2Cc2ccccc2)c1	0	0	0	0	0	0	-	-
CC1=C(C(N)=O)S(=O)(=O)c2ccccc21	0	0	0	0	0	0	-	-
COc1ccc(N(CC(=O)NCc2ccc3c(c2)OCO3)S(=O)(=O)c2ccc(O)c(C(=O)O)c2)cc1	0	15	0	0	0	0	0	0
COc1ccc(C2C(C(=O)Nc3c(C)cccc3C)CCC(=O)N2c2ccc(OC)cc2)cc1 (centres undefined)	0	0	0	0	0	0	-	-
CC1=CC(C)(C)N2C(=O)C3(C(C#N)=C(N)OC4=C3C(=O)CC(C)(C)C4)c3c(C)c(C)cc1c32 (centres undefined)	0	0	0	0	0	0	-	-
CN(C)[C@@H]1CCN(c2ccc3c(c2)O[C@@H]2CCN(C2)S3(=O)=O)C1	0	0	0	0	0	0	-	-
CC1=C(C(=O)OC(C)C)C(c2ccc3c(c2)OCO3)NC(=O)N1 (centres undefined)	0	16	0	0	0	0	0	0
O=C(Nc1cccc(C(F)(F)F)c1)OC1CC2CC1[C@H]1CCCCN1[C@H]2Cc1ccccc1 (some centres undefined)	0	0	0	0	0	0	-	-
COc1ccccc1-c1ccccc1C1=CC(=O)CC(C)(C)C1=O	0	14	0	0	0	0	0	0
O=C(CN(CCc1ccccc1)S(=O)(=O)c1ccc(Cl)s1)N1CCOCC1	0	0	0	0	0	0	-	-
O=C(O)COc1ccc2c(c1)O/C(=C\c1cccs1)C2=O	0	0	0	0	0	0	-	-
COc1ccc(S(=O)(=O)N(C)CC(=O)NCc2ccc3c(c2)OCO3)cc1	0	0	0	0	0	0	-	-
O=C(CSc1nnc(CNC(=O)c2ccco2)o1)Nc1cccc(Cl)c1	0	16	0	0	0	0	0	0
O=C(COC(=O)CNC(=O)c1cccs1)Nc1ccc(C(F)(F)F)cc1[N+](=O)[O-]	0	15	0	0	0	0	0	0
COCCCn1cc(CN2CC(N3CCCC3)CS2(=O)=O)nn1 (centres undefined)	0	0	0	0	0	0	-	-
COc1ccc(/C=C/C(=O)OCC(=O)NCCC2=CCCCC2)cc1	0	0	0	0	0	0	-	-
COc1cccc(OC)c1C(=O)OCC(=O)NCCCc1ccccc1	0	15	0	0	0	0	0	0
